Results reported in ChEMBL document CHEMBL4038301 (J Med Chem, 2017).

Assays:
Rattus norvegicus [1] = assay: Oral bioavailability in Sprague-Dawley rat at 10 mg/kg, administered via nasogastric gavage up to 24 hrs by LC/MS/MS analysis; format: ADME, organism-based; conditions: in vivo
[2] = Plasma clearance in cynomolgus monkey at 0.2 mg/kg, iv up to 24 hrs by LC/MS/MS analysis; format: ADME, organism-based, Macaca fascicularis
Rattus norvegicus [3] = assay: Terminal half life in Sprague-Dawley rat at 1 mg/kg, iv up to 24 hrs post dose by LC/MS/MS analysis; format: ADME, organism-based; conditions: in vivo
Outline: (§1)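 Male Sprague–Dawley rats (250–350 g, n=2), dual-cannulated (carotid artery and jugular vein). Dosed 1.0 mg/kg IV into the jugular vein in 10% ethanol, 50–70% PEG 400 and 20–40% saline.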

Rattus norvegicus [4] = assay: MRT in Sprague-Dawley rat at 1 mg/kg, iv up to 24 hrs post dose by LC/MS/MS analysis; format: ADME, organism-based; conditions: in vivo
Rattus norvegicus [5] = assay: Volume of distribution at steady state in Sprague-Dawley rat at 1 mg/kg, iv up to 24 hrs post dose by LC/MS/MS Analysis; format: ADME, organism-based; conditions: in vivo; outline: as §1
[6] = Total plasma concentration in Sprague-Dawley rat at 10 mg/kg, po after 1 hr post dose by LC/MS/MS analysis; format: ADME, organism-based
[7] = Total drug level in Sprague-Dawley rat brain at 10 mg/kg, po after 1 hr post dose by LC/MS/MS analysis; format: ADME, organism-based; conditions: read-out: Drug uptake
[8] = Ratio of drug level in Sprague-Dawley rat brain to plasma at 10 mg/kg, po after 1 hr post dose by LC/MS/MS analysis; format: ADME, organism-based
Plasma = assay: Unbound plasma concentration in Sprague-Dawley rat at 10 mg/kg, po after 1 hr post dose by LC/MS/MS analysis; format: ADME, organism-based; conditions: in vivo
Brain [9] = assay: Unbound drug level in Sprague-Dawley rat brain at 10 mg/kg, po after 1 hr post dose by LC/MS/MS analysis; format: ADME, organism-based; conditions: in vivo
[10] = Ratio of unbound drug level in Sprague-Dawley rat brain to plasma at 10 mg/kg, po after 1 hr post dose by LC/MS/MS analysis; format: ADME, organism-based
Rattus norvegicus [11] = assay: Tmax in Sprague-Dawley rat at 10 mg/kg administered via nasogastric gavage up to 24 hrs by LC/MS/MS analysis; format: ADME, organism-based; conditions: in vivo, po
Rattus norvegicus [12] = assay: Cmax in Sprague-Dawley rat at 10 mg/kg, administered via nasogastric gavage up to 24 hrs by LC/MS/MS analysis; format: ADME, organism-based; parameters: dose 10 mg/kg, route nasogastric; conditions: in vivo, po
Rattus norvegicus [13] = assay: AUC in Sprague-Dawley rat at 10 mg/kg, administered via nasogastric gavage up to 24 hrs by LC/MS/MS analysis; format: ADME, organism-based; parameters: time < 24 hr, dose 10 mg/kg, route nasogastric; conditions: in vivo, po
Cynomolgus monkey [14] = assay: (§2) Terminal half life in cynomolgus monkey at 0.5 mg/kg, iv up to 24 hrs by LC/MS/MS analysis; format: ADME, organism-based, Macaca fascicularis; conditions: in vivo, 24 h
Cynomolgus monkey [15] = assay: MRT in cynomolgus monkey at 0.5 mg/kg, iv up to 24 hrs by LC/MS/MS analysis; format: ADME, organism-based, Macaca fascicularis; conditions: in vivo
[16] = Plasma clearance in cynomolgus monkey at 0.5 mg/kg, iv up to 24 hrs by LC/MS/MS analysis; format: ADME, organism-based, Macaca fascicularis
Cynomolgus monkey [17] = assay: Cmax in cynomolgus monkey at 5 mg/kg administered via nasogastric gavage up to 24 hrs by LC/MS/MS analysis; format: ADME, organism-based, Macaca fascicularis; parameters: dose 5 mg/kg, route nasogastric; conditions: in vivo, po
Cynomolgus monkey [18] = assay: AUC in cynomolgus monkey at 5 mg/kg administered via nasogastric gavage up to 24 hrs by LC/MS/MS analysis; format: ADME, organism-based, Macaca fascicularis; parameters: dose 5 mg/kg, time < 24 hr, route nasogastric; conditions: in vivo, po
Cynomolgus monkey [19] = assay: Oral bioavailability in cynomolgus monkey at 5 mg/kg administered via nasogastric gavage up to 24 hrs by LC/MS/MS analysis; format: ADME, organism-based, Macaca fascicularis; conditions: in vivo
[20] = Apparent permeability across apical to basolateral side in MDCK cells expressing human MDR1 at 2 uM after 30 mins by LC-MS/MS; format: ADME, cell-based, Canis lupus familiaris; conditions: dog, 0.5 h
[21] = Apparent permeability across basolateral to apical side in MDCK cells expressing human MDR1 at 2 uM after 30 mins by LC-MS/MS; format: ADME, cell-based, Canis lupus familiaris; conditions: dog, 0.5 h
[22] = Apparent permeability across apical to basolateral side in human Caco2 cells at 2 uM after 10 mins by LC-MS/MS; format: ADME, cell-based; conditions: caco-2, 10 min
[23] = Intrinsic clearance in human cryopreserved hepatocytes assessed per million cells at 5 uM measured after 15 to 120 mins by LC/MS/MS analysis; format: ADME, cell-based, Hepatocyte
Outline: (§3)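 Pooled human cryopreserved hepatocytes (19 donors, mixed gender), thawed and resuspended in KHB. Compound 5 µM final, shaken at 37 °C. Aliquots quenched in acetonitrile with carbamazepine at 0, 15, 30, 60 and 120 min. Percent parent remaining measured by LC/MS/MS. Midazolam served as positive control.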

[24] = Half life in human cryopreserved hepatocytes at 5 uM measured by LC/MS/MS analysis; format: ADME, cell-based, Hepatocyte; outline: as §3
[25] = Drug level in Harlan CD1 mouse brain at 3 mg/kg, ip at 15 mins; format: ADME, organism-based; conditions: read-out: Drug uptake
[26] = Drug metabolism in cynomolgus monkey hepatic S9 fraction assessed as AO-mediated metabolite formation by LC/MS analysis; format: ADME, Macaca fascicularis, Liver
Brain [27] = assay: Unbound concentration in Harlan CD1 mouse brain at 3 mg/kg, ip at 15 mins by equilibrium dialysis method; format: ADME, organism-based; conditions: in vivo
[28] = as §2; format: ADME, organism-based, Macaca fascicularis; conditions: in vivo, read-out: beta t1/2

## Cc1csc(NC(=O)c2cc(F)cc(Oc3cncnc3)c2)n1
Rattus norvegicus [1]
  F: < 5%
[2]
  clearance: 24 mL/min/kg

## Cc1cc(Oc2cncc(F)c2)cc(C(=O)Nc2cccc(F)n2)n1
Rattus norvegicus [3]
  beta t1/2: 1.37 h
Rattus norvegicus [4]
  MRT: 2.62 h
Rattus norvegicus [5]
  Vdss: 11 L/kg

## Cc1cc(Oc2cnc(C)nc2)cc(C(=O)Nc2ccc(F)cn2)n1
Rattus norvegicus [3]
  beta t1/2: 3.82 h
Rattus norvegicus [4]
  MRT: 3.18 h
Rattus norvegicus [5]
  Vdss: 1.2 L/kg
[6]
  concentration at 1 h: 4820 nM
[7]
  concentration at 1 h: 3220 nM
[8]
  BPR: 0.67
Plasma
  Cp(f): 390 nM
Brain [9]
  Drug uptake(free): 142 nM
[10]
  K(p,uu,brain): 0.36

## Cc1cc(Oc2cncnc2)cc(C(=O)Nc2ccc(F)cn2)n1
Rattus norvegicus [3]
  beta t1/2: 6.5 h
Rattus norvegicus [4]
  MRT: 1.55 h
Rattus norvegicus [5]
  Vdss: 1.8 L/kg
[6]
  concentration at 1 h: 3000 nM
[7]
  concentration at 1 h: 2580 nM
Plasma
  Cp(f): 318 nM
Brain [9]
  Drug uptake(free): 201 nM
Rattus norvegicus [11]
  Tmax: 0.5 h
Rattus norvegicus [12]
  Cmax: 4340 nM
Rattus norvegicus [13]
  AUC: 14.6 µM·h
Rattus norvegicus [1]
  F: 53%
Cynomolgus monkey [14]
  beta t1/2: 5.03 h
Cynomolgus monkey [15]
  MRT: 2.72 h
[16]
  clearance: 15.5 mL/min/kg
Cynomolgus monkey [17]
  Cmax: 1720 nM
Cynomolgus monkey [18]
  AUC: 7.32 µM·h
Cynomolgus monkey [19]
  F: 44%
[20]
  Papp: 6.2 ×10⁻⁶ cm/s
[21]
  Papp: 7.2 ×10⁻⁶ cm/s
[22]
  Papp: 6.5 ×10⁻⁶ cm/s
[23]
  CLH: 1.43 µL/min
[24]
  t1/2: 5.37 h
[25]
  concentration at […]: 1480 nM
[26]
  Drug metabolism: Metabolite_Detected
Brain [27]
  Drug uptake(free): 115 nM

## CCc1cccc(NC(=O)c2cc(Oc3cncnc3)cc(C)n2)n1
Rattus norvegicus [3]
  beta t1/2: 6.73 h
Rattus norvegicus [4]
  MRT: 1.33 h
Rattus norvegicus [5]
  Vdss: 6.6 L/kg

## Cc1cccc(NC(=O)c2cc(Oc3cncc(F)c3)cc(C)n2)n1
Rattus norvegicus [3]
  beta t1/2: 4.47 h
Rattus norvegicus [4]
  MRT: 2 h
Rattus norvegicus [5]
  Vdss: 4.5 L/kg

## Cc1cc(Oc2cncc(F)c2)cc(C(=O)Nc2ccc(F)cn2)n1
Rattus norvegicus [3]
  beta t1/2: 4.68 h
Rattus norvegicus [4]
  MRT: 3.47 h
Rattus norvegicus [5]
  Vdss: 1.9 L/kg
Plasma
  Cp(f): 38.6 nM
Brain [9]
  Drug uptake(free): 31.6 nM
[10]
  K(p,uu,brain): 0.82
Rattus norvegicus [11]
  Tmax: 1.5 h
Rattus norvegicus [12]
  Cmax: 3330 nM
Rattus norvegicus [13]
  AUC: 38 µM·h
Rattus norvegicus [1]
  F: 71%
[28]
  half-life: 9.38 h
Cynomolgus monkey [15]
  MRT: 5.05 h
[16]
  clearance: 13.3 mL/min/kg
Cynomolgus monkey [17]
  Cmax: 1360 nM
Cynomolgus monkey [18]
  AUC: 6.43 µM·h
Cynomolgus monkey [19]
  F: 35%

## Cc1cccc(NC(=O)c2cc(Oc3cncnc3)cc(C)n2)n1
Rattus norvegicus [3]
  beta t1/2: 1.75 h
Rattus norvegicus [4]
  MRT: 0.65 h
Rattus norvegicus [5]
  Vdss: 1.6 L/kg
